Activity calls are given as the source filed them. No cut-off for these calls is given here.
Tests used:
[1] = Inhibition of HCV NS5B polymerase assessed as blocking of full length RNA product formation by single-nucleotide incorporation assay; design: species or system Hepacivirus hominis
How it was run: (§1)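 Run 30 min with 3 μM each NTP, competing nucleotide 300 nM. Full-length product was resolved on urea gels and quantified by phosphorimager. IC50 came from a four-parameter logistic fit, three independent experiments. The ratio is S282T IC50 over wild-type IC50.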

[2] = molecular target: RNA-directed RNA polymerase (Hepacivirus hominis, UniProt O39930, S282T); experiment: Inhibition of HCV NS5B polymerase S282T mutant assessed as blocking of full length RNA product formation by single-nucleotide incorporation assay; how it was run: as §1
[3] = tested on: Hepacivirus hominis; experiment: Ratio of IC50 for HCV NS5B polymerase S282T mutant to IC50 for HCV NS5B polymerase by single-nucleotide incorporation assay; how it was run: as §1
[4] = tested on: Hepacivirus hominis; experiment: Inhibition of HCV NS5B polymerase assessed as chain termination of RNA synthesis

Chain of RNA-directed RNA polymerase (O39930 entry or part of it S282T): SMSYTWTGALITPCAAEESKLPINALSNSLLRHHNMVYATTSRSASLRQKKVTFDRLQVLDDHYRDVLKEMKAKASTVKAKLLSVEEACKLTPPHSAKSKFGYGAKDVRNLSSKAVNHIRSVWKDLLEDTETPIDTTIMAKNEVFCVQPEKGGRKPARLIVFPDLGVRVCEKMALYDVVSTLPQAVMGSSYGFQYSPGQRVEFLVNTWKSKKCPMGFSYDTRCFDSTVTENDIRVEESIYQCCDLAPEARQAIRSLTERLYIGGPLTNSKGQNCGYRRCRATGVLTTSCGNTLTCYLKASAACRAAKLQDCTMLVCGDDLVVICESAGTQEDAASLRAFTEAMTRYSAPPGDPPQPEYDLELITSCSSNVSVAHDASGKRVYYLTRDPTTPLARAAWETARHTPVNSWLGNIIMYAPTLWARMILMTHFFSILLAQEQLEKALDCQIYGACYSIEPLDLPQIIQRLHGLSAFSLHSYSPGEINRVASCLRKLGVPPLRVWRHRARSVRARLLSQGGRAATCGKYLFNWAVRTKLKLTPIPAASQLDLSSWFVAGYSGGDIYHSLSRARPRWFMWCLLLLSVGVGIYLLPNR

SMILES	IC50 [1]	IC50 [2]	Ratio IC50 [3]	Activity [4]
C[C@@]1(O)[C@H](O)[C@@H](COP(=O)(O)OP(=O)(O)OP(=O)(O)O)O[C@H]1n1cnc2c(N)ncnc21	4.2 µM	> 100 µM	> 24	–
Nc1ncnc2c1ncn2[C@@H]1O[C@H](COP(=O)(O)OP(=O)(O)OP(=O)(O)O)C[C@H]1O	4.4 µM	8.8 µM	2	Active
Nc1nc2c(ncn2[C@@H]2O[C@H](COP(=O)(O)OP(=O)(O)OP(=O)(O)O)C[C@H]2O)c(=O)[nH]1	–	–	–	Active
Nc1ccn([C@@H]2O[C@H](COP(=O)(O)OP(=O)(O)OP(=O)(O)O)C[C@H]2O)c(=O)n1	0.46 µM	0.77 µM	1.7	Active
C[C@@]1(O)[C@H](O)[C@@H](COP(=O)(O)OP(=O)(O)OP(=O)(O)O)O[C@H]1n1ccc(N)nc1=O [2'-C-METHYLCYTIDINE TRIPHOSPHATE]	6.3 µM	60 µM	9.5	–
O=c1ccn([C@@H]2O[C@H](COP(=O)(O)OP(=O)(O)OP(=O)(O)O)C[C@H]2O)c(=O)[nH]1	–	–	–	Active

— ChEMBL document CHEMBL1155141, “Pyrophosphorolytic excision of nonobligate chain terminators by hepatitis C virus NS5B polymerase” (Antimicrob Agents Chemother, 2007)
